In ChEMBL document CHEMBL2434928, “New derivatives of salicylamides: Preparation and antimicrobial activity against various bacterial species” (2013) one finds MIC data, which are given here for 3 compounds.

Holding throughout (format): functional
The test system of experiment [1] is Staphylococcus aureus. Put plainly: Antimicrobial activity against methicillin-resistant Staphylococcus aureus 630 after 24 hrs by broth microdilution method. Conditions: Staphylococcus aureus, 630, 24 h. The gist of the method:
(§1)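 Colonies grown on nutrient agar with 5% ovine blood were suspended in PBS (pH 7.2–7.3), adjusted to 0.5 McFarland, and diluted 1:20 in Mueller–Hinton broth. Compounds were dissolved in DMSO (final ≤2.5%) and tested by NCCLS-modified broth microdilution with drug-free, sterility and broth+DMSO controls.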
A general note: In broth dilution the organism is exposed to a series of concentrations in liquid medium.

Another experiment deals with Mycobacterium marinum. Put plainly: Antimycobacterial activity against Mycobacterium marinum CAMP 5644 after 21 days. The note with it: CAMP 5644, 504 h. An outline of the steps: (§2)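 MIC by broth microdilution in Middlebrook 7H9 with ADC enrichment. Compounds were dissolved in DMSO. Inoculum: colonies in sterile water adjusted to 0.5 McFarland, then diluted 1:1000 in sterile water. Drug-free, sterility and medium+DMSO controls were included. Wells were read visually after static incubation in the dark.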

For a further experiment, the system named is Clostridium perfringens. Put plainly: Antimicrobial activity against Clostridium perfringens CNCTC 5770 after 24 hrs by broth microdilution method. Conditions: CNCTC 5770, 24 h. An outline of the steps:
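Colonies grown on blood agar (nutrient agar, 5% ovine blood) were suspended in PBS pH 7.2–7.3, set to 0.5 McFarland, and diluted 1:20 in MH broth for the final inoculum. Compounds were in DMSO (≤2.5% final), tested by NCCLS-modified microdilution with drug-free, sterility and DMSO controls.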

Experiment [2] concerns Staphylococcus aureus. As to the kind of experiment: Antimicrobial activity against methicillin-resistant Staphylococcus aureus 3202 after 24 hrs by broth microdilution method. Conditions: Staphylococcus aureus, 3202, 24 h. The gist of the method: as §1
Experiment [3] deals with Mycolicibacterium smegmatis. As to the kind of experiment: Antimycobacterial activity against Mycobacterium smegmatis ATCC 700084 after 3 days. Conditions: ATCC 700084, 72 h. The gist of the method: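 Middlebrook 7H9 plus ADC broth microdilution MIC, with compounds in DMSO. Colonies were suspended in sterile water to 0.5 McFarland, then diluted 1:1000 in sterile water. Drug-free, sterility and DMSO controls were included. The visual read followed 3 days of static aerobic incubation at 37 °C in darkness.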

Another experiment deals with Bacillus cereus. As to the kind of experiment: Antimicrobial activity against Bacillus cereus ATCC 14579 after 24 hrs by broth microdilution method. The note with it: ATCC 14579, 24 h. An outline of the steps:
(§3)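 Broth microdilution MIC in Mueller–Hinton broth, per modified NCCLS guidelines. Strains were grown on nutrient agar with 5% ovine blood. Colonies were suspended in PBS (pH 7.2–7.3), adjusted to 0.5 McFarland, then diluted 1:20 in MH broth. Compounds were in DMSO, ≤2.5% final. Drug-free, sterility and DMSO controls were included.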

For a further experiment, the system named is Mycobacterium kansasii. Put plainly: Antimycobacterial activity against Mycobacterium kansasii DSM 44162 after 7 days. Conditions: DSM 44162, 168 h. The gist of the method: as §2
Experiment [4] concerns Staphylococcus aureus. Put plainly: Antimicrobial activity against Staphylococcus aureus ATCC 29213 after 24 hrs by broth microdilution method. The note with it: ATCC 29213, 24 h. An outline of the steps:
as §3

For a further experiment, the system named is Pasteurella multocida. As to the kind of experiment: Antimicrobial activity against Pasteurella multocida clinical isolate after 24 hrs by broth microdilution method. An outline of the steps:
as §3

Experiment [5] concerns Staphylococcus aureus. As to the kind of experiment: Antimicrobial activity against methicillin-resistant Staphylococcus aureus 63718 after 24 hrs by broth microdilution method. Conditions: Staphylococcus aureus, 63718, 24 h. The gist of the method: as §1

The structures appear in SMILES notation. Converted amounts (≈) assume the structure as drawn. Bounds are passed on as bounds.

For orientation: MIC means the lowest concentration that inhibits growth of the organism. Lower therefore signals inhibition by little substance. Consider `O=C(Nc1ccccc1)c1cc(Cl)ccc1O`, for which the MIC in the experiment with Staphylococcus aureus [1] is 16.1 µM (≈ 4 µg/mL); against Mycobacterium marinum, 64.6 µM (≈ 16 µg/mL); with Clostridium perfringens it was above 1030 µM; with Staphylococcus aureus [2], 16.1 µM (≈ 4 µg/mL); in experiment [3] it was 64.6 µM (≈ 16 µg/mL); in the experiment on Bacillus cereus it was 32.3 µM (≈ 8 µg/mL). Further, the MIC worked out at 16.1 µM (≈ 4 µg/mL) against Mycobacterium kansasii, 16.1 µM (≈ 4 µg/mL) with Staphylococcus aureus [4], 1.01 µM (≈ 0.25 µg/mL) with Pasteurella multocida and 32.3 µM (≈ 8 µg/mL) against Staphylococcus aureus [5].

`O=C(Nc1ccc(Cl)cc1)c1cc(Cl)ccc1O`: the MIC with Staphylococcus aureus [1] is 28.4 µM (≈ 8 µg/mL); in the experiment with Mycobacterium marinum, 7.08 µM (≈ 2 µg/mL); in the experiment with Clostridium perfringens it was 14.2 µM (≈ 4 µg/mL); with Staphylococcus aureus [2] it was 56.7 µM (≈ 16 µg/mL); in [3], 28.4 µM (≈ 8 µg/mL); against Bacillus cereus it was 14.2 µM (≈ 4 µg/mL). The MIC is 7.08 µM (≈ 2 µg/mL) against Mycobacterium kansasii, 28.4 µM (≈ 8 µg/mL) in the experiment with Staphylococcus aureus [4], 3.54 µM (≈ 0.999 µg/mL) with Pasteurella multocida and 56.7 µM (≈ 16 µg/mL) in the experiment on Staphylococcus aureus [5].

As to `Cc1ccc(NC(=O)c2cc(Cl)ccc2O)cc1`, the MIC with Staphylococcus aureus [1] is above 978 µM; with Mycobacterium marinum, 61.1 µM (≈ 16 µg/mL); against Clostridium perfringens it was above 978 µM; in the experiment with Staphylococcus aureus [2], above 978 µM; in [3], above 978 µM; in the experiment on Bacillus cereus, 30.6 µM (≈ 8 µg/mL). Also, the MIC in the experiment on Mycobacterium kansasii was 30.6 µM (≈ 8 µg/mL); with Staphylococcus aureus [4] it was above 978 µM; in the experiment with Pasteurella multocida, 1.91 µM (≈ 0.5 µg/mL); in the experiment with Staphylococcus aureus [5], above 978 µM.
